Here are results for one compound from ChEMBL document CHEMBL4190262, “Tuning of β-glucosidase and α-galactosidase inhibition by generation and in situ screening of a library of pyrrolidine-triazole hybrid molecules” (Eur J Med Chem, 2017).

In general, inhibition refers to the percentage by which the read-out fell short of the control. As a reminder, the IC50 is the concentration that inhibits the measured activity by half.

Calls of active or inactive are those of the source. The rule behind the calls is not given here.

One assay has as its system Cornu aspersum. Nature of the assay: Inhibition of snail beta-mannosidase at 1 mM using p-nitrophenyl glycopyranoside preincubated for 5 mins followed by substrate addition measured after 20 mins by visible absorption spectroscopic method relative to control. The essentials: (§1)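 Test compound at 1 mM in well. Mix: 0.01–0.5 units/mL enzyme plus 10 mM p-nitrophenyl glycopyranoside (aqueous solution), buffered to the enzyme's optimal pH. Enzyme and inhibitor preincubated 5 min at rt. Substrate then added and incubated 20 min at 37 °C. Stopped with sodium borate (pH 9.8). p-Nitrophenolate read at 405 nm. Duplicates averaged.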

For assay [1], the target named is Alpha-galactosidase (Coffea arabica) (UniProt Q42656). Nature of the assay: Inhibition of coffee beans alpha-galactosidase at 1 mM using p-nitrophenyl glycopyranoside preincubated for 5 mins followed by substrate addition measured after 20 mins by visible absorption spectroscopic method relative to control. The essentials:
as §1

The target of assay [2] is Beta-galactosidase (Escherichia coli) (UniProt Q8VNN2). Nature of the assay: Inhibition of Escherichia coli beta-galactosidase at 1 mM using p-nitrophenyl glycopyranoside preincubated for 5 mins followed by substrate addition measured after 20 mins by visible absorption spectroscopic method relative to control. The method, boiled down: as §1
The subject of the next assay is Saccharomyces cerevisiae. The assay can be described thus: Inhibition of yeast alpha glucosidase at 1 mM using p-nitrophenyl glycopyranoside preincubated for 5 mins followed by substrate addition measured after 20 mins by visible absorption spectroscopic method relative to control. The method, boiled down:
as §1

In another assay the test system is Aspergillus niger. Nature of the assay: Inhibition of Aspergillus niger amyloglucosidase at 1 mM using p-nitrophenyl glycopyranoside preincubated for 5 mins followed by substrate addition measured after 20 mins by visible absorption spectroscopic method relative to control. The essentials: as §1
Another assay is filed under the species Bos taurus. Nature of the assay: Inhibition of bovine kidney alpha-L-fucosidase at 1 mM using p-nitrophenyl glycopyranoside preincubated for 5 mins followed by substrate addition measured after 20 mins by visible absorption spectroscopic method relative to control. The method, boiled down: as §1
The target of assay [3] is T1, Alpha-mannosidase (Canavalia ensiformis) (UniProt C0HJB3).
T1 sequence (whole entry): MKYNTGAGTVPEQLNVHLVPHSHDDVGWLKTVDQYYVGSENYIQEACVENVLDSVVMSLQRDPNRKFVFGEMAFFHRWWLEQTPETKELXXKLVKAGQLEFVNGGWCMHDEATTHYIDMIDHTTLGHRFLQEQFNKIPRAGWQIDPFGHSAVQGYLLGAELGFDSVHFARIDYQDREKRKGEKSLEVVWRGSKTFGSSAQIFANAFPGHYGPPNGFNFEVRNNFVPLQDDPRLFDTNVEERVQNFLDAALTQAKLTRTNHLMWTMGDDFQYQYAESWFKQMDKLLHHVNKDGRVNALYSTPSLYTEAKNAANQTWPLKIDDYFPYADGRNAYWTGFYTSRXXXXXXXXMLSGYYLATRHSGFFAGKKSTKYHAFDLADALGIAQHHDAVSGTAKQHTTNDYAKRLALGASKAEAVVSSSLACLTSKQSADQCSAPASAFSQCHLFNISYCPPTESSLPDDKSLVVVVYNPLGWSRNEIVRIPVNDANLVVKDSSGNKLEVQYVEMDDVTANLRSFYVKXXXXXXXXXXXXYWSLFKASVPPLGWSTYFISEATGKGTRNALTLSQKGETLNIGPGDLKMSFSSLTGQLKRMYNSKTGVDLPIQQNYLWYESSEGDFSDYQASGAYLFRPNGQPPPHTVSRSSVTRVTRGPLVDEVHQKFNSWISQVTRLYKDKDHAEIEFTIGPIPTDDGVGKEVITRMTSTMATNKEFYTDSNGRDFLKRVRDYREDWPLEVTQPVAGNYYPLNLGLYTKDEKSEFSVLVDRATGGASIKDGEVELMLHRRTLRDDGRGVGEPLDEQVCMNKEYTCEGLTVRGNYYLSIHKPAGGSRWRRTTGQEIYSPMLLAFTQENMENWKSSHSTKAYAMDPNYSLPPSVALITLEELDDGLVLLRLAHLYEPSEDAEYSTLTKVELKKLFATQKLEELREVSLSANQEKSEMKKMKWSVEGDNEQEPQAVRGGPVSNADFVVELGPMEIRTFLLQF
Nature of the assay: Inhibition of jack bean alpha-mannosidase at 1 mM using p-nitrophenyl glycopyranoside preincubated for 5 mins followed by substrate addition measured after 20 mins by visible absorption spectroscopic method relative to control. The method, boiled down:
as §1

The subject of another assay is Canavalia ensiformis. Nature of the assay: Inhibition of jack bean beta-N-acetylglucosaminidase at 1 mM using p-nitrophenyl glycopyranoside preincubated for 5 mins followed by substrate addition measured after 20 mins by visible absorption spectroscopic method relative to control. The method, boiled down:
as §1

In another assay the test system is Prunus dulcis. Nature of the assay: Inhibition of almond beta-glucosidase at 1 mM using p-nitrophenyl glycopyranoside preincubated for 5 mins followed by substrate addition measured after 20 mins by visible absorption spectroscopic method relative to control. The essentials: as §1
The nature of assay [4]: Inhibition of bovine kidney alpha-L-fucosidase using p-nitrophenyl glycopyranoside preincubated for 5 mins followed by substrate addition measured after 20 mins by visible absorption spectroscopic method. On the set-up: species or system Bos taurus.
In a further assay the test system is Oryza sativa. The assay can be described thus: Inhibition of rice alpha-glucosidase at 1 mM using p-nitrophenyl glycopyranoside preincubated for 5 mins followed by substrate addition measured after 20 mins by visible absorption spectroscopic method relative to control. The method, boiled down: as §1
In assay [5] the target is T2, Beta-galactosidase (Aspergillus oryzae) (UniProt B7VU80).
T2 sequence (whole entry): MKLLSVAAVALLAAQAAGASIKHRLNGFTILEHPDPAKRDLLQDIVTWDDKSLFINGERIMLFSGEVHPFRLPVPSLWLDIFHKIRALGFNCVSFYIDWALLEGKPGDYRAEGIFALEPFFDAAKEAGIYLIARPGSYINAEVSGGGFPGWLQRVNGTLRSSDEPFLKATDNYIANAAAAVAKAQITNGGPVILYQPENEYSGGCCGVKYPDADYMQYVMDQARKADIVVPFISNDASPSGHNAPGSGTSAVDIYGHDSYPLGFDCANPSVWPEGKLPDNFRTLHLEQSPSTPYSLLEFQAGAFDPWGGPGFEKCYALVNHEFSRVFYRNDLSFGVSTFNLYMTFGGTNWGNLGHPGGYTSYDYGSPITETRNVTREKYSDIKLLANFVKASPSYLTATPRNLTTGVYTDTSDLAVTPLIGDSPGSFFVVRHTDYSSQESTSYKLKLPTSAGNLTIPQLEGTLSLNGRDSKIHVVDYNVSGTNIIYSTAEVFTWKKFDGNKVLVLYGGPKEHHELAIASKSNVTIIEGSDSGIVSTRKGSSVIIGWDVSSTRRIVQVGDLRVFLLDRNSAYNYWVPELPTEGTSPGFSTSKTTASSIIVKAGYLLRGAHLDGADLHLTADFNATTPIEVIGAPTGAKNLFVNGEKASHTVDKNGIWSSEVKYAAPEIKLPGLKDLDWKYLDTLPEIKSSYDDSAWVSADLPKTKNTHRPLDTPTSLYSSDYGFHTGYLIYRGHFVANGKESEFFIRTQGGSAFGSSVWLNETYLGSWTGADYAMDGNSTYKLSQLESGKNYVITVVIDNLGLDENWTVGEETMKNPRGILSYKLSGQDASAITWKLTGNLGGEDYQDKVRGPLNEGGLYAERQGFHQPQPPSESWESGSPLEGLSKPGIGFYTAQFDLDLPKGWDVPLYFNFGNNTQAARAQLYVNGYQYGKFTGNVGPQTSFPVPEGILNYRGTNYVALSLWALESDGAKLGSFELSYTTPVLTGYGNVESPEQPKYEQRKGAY
Nature of the assay: Inhibition of Aspergillus oryzae beta-galactosidase at 1 mM using p-nitrophenyl glycopyranoside preincubated for 5 mins followed by substrate addition measured after 20 mins by visible absorption spectroscopic method relative to control. The essentials: as §1

Alpha-galactosidase (Coffea arabica), sequence (Q42656 16-378 limits assumed): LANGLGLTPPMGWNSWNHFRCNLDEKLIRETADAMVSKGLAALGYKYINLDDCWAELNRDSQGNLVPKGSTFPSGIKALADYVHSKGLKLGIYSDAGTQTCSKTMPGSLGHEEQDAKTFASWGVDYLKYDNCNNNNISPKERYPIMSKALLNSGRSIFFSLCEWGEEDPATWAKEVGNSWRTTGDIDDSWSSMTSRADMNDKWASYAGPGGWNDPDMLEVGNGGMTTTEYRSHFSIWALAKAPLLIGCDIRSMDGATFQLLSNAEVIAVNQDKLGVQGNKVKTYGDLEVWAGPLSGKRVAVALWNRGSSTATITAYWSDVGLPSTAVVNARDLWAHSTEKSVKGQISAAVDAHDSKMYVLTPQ
Beta-galactosidase (Escherichia coli), sequence (Q8VNN2 whole entry, looked up): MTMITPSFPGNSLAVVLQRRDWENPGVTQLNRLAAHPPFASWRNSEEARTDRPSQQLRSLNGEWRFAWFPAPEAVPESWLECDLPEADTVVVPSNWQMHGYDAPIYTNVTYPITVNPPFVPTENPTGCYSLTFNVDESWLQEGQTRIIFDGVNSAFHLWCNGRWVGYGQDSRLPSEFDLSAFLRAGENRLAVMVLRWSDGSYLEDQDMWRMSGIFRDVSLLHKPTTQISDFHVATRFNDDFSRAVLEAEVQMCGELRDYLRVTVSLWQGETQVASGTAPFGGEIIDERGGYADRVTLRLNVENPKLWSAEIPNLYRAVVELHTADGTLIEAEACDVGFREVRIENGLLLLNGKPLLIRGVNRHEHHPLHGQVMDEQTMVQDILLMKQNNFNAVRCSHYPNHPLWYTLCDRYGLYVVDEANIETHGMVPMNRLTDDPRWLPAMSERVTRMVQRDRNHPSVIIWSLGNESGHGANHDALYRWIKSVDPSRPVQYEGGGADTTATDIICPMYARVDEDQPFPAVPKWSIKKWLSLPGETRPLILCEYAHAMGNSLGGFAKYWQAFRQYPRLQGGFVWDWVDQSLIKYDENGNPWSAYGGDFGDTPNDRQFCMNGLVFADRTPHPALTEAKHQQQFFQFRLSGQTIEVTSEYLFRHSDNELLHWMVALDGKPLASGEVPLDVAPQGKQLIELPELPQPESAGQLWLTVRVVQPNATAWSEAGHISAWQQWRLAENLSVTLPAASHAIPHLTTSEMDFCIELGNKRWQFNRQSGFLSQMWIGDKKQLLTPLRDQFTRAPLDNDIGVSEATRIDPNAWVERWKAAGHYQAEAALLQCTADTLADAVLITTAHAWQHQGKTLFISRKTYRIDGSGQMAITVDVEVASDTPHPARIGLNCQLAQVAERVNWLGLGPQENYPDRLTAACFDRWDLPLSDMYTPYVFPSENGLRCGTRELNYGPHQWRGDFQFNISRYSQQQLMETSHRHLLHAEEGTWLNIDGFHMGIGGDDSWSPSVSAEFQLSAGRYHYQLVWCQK

For the compound `O[C@@H]1[C@H](O)CN[C@@H]1c1cn(Cc2ccccc2)nn1`, the inhibition entry (in the assay on Cornu aspersum; in [1]; in assay [2]; in the assay with Saccharomyces cerevisiae; with Aspergillus niger; in assay [3]) was “inactive” in each case. In addition, the inhibition entry (in the assay with Canavalia ensiformis; in the assay on Prunus dulcis; in the assay on Oryza sativa; in assay [5]) was “inactive” throughout. Further, the inhibition in the assay listed under Bos taurus was 84%. Further, the IC50 in assay [4] turned out to be 168 µM.
